The results in this text go back to ChEMBL document CHEMBL1147678, “Discovery of a potent, nonpolyglutamatable inhibitor of glycinamide ribonucleotide transformylase” (J Med Chem, 2006).

Test [1] has as its target Bifunctional purine biosynthesis protein ATIC (Homo sapiens, UniProt P31939). The test is described as follows: Inhibition of human recombinant AICAR Tfase. The gist of the method: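 Recombinant human AICAR Tfase assayed by a previously described method. Reaction kinetics were followed for 2 min after initiation. Ki was derived from Dixon plots.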
For test [2], the system named is CCRF-CEM. Nature of the test: Antiproliferative activity against reduced folate carrier-deficient CCRF-CEM cell line. It is filed as functional, cell-based. The conditions noted are these: Homo sapiens. The essentials: (§1)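 CCRF-CEM human leukemia cells (parental or variant line) were continuously exposed to the test compounds for 72 h, and growth inhibition was then measured.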

Test [3] relates to CCRF-CEM. Nature of the test: Antiproliferative activity against human CCRF-CEM cell line in presence of hypoxanthine. It is filed as functional, cell-based.
In test [4] the test system is CCRF-CEM. The test is described as follows: Antiproliferative activity against human CCRF-CEM cell line. It counts as functional, cell-based. The essentials:
as §1

In test [5] the target is T1, Trifunctional purine biosynthetic protein adenosine-3 (Homo sapiens, UniProt P22102).
T1 sequence (P22102 whole entry): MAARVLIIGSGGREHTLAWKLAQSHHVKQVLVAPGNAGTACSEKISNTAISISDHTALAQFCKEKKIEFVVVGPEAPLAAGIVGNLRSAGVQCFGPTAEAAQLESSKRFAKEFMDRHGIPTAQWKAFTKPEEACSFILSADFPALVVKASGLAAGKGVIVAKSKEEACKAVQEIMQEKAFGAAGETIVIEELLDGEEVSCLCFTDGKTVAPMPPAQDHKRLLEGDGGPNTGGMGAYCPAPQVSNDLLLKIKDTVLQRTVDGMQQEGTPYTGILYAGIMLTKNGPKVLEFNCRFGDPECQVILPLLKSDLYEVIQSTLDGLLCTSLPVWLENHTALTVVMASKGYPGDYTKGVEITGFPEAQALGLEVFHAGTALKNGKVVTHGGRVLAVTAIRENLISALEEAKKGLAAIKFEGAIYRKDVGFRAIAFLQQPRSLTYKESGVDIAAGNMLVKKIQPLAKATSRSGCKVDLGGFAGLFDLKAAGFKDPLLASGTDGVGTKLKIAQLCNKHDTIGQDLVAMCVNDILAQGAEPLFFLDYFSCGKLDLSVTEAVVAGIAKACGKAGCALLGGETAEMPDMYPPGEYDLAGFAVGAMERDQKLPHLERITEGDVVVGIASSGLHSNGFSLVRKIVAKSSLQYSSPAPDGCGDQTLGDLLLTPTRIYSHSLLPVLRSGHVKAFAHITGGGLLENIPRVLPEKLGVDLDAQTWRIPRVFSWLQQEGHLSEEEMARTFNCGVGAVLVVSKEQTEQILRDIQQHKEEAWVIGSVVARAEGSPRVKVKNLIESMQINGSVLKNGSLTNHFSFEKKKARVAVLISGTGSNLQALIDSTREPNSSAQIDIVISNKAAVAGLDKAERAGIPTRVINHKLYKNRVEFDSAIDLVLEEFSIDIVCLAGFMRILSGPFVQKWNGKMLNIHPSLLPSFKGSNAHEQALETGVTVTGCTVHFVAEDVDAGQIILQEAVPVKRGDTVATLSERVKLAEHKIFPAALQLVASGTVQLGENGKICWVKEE
Nature of the test: Inhibition of human recombinant GAR Tfase.

Test [6] deals with CCRF-CEM. The test is described as follows: Antiproliferative activity against FPGS-deficient CCRF-CEM cell line. It counts as functional, cell-based. The conditions noted are these: Homo sapiens. The essentials:
as §1

Test [7] has as its system CCRF-CEM. Nature of the test: Antiproliferative activity against human CCRF-CEM cell line in presence of thymidine. It counts as functional, cell-based.

Bifunctional purine biosynthesis protein ATIC, sequence (P31939 whole entry): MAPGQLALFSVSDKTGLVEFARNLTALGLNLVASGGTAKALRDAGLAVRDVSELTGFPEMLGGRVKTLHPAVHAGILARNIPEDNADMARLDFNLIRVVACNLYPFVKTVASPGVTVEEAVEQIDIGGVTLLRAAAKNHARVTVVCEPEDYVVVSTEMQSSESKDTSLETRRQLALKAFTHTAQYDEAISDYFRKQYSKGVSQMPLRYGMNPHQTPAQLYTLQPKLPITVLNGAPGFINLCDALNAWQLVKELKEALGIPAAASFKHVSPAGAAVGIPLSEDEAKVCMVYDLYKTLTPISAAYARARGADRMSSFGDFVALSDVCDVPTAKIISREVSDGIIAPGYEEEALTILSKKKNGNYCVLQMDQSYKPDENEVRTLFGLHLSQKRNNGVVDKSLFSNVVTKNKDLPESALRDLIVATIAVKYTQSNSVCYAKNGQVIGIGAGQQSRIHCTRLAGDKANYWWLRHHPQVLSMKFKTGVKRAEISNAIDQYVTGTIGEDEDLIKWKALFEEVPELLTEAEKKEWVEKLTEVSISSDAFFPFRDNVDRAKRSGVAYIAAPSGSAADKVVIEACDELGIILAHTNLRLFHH

For the molecule `Nc1nc(N)c(CCCC(C(=O)C(F)(F)F)c2ccc(C(=O)NCC(=O)O)cc2)c(O)n1` (stereo unspecified), the inhibitory constant (Ki) (in general, the equilibrium dissociation constant of an inhibitor or competing ligand from its target) in test [1] is > 100 µM; in test [5], 21 µM. In addition, the IC50 in test [2], in test [3], in test [4], in test [6] and in test [7] was > 100 µM each time.

Turning to `Nc1nc(N)c(CCCC(C(=O)C(F)(F)F)c2ccc(C(=O)NC(CCC(=O)O)C(=O)O)cc2)c(O)n1` (stereo unspecified), in test [1], the Ki is > 100 µM. Moreover, the IC50 (as a rule, the concentration that gives 50% inhibition) in test [2] is > 100 µM; in test [3], > 100 µM; in test [4], 0.016 µM; in test [6] it was > 100 µM; in test [7] it was 0.017 µM.

As to `Nc1nc(N)c(CCCC(C(=O)C(F)(F)F)c2ccc(C(=O)NCc3nnn[nH]3)cc2)c(=O)[nH]1` (stereo unspecified), the Ki in test [1] is > 100 µM; in test [5], 5 µM. Moreover, the half-maximal inhibitory concentration (IC50) is 30 µM in test [2]; > 100 µM in test [3]; 10 µM in test [4]; 40 µM in test [6]; 30 µM in test [7].

In the case of `Nc1nc(N)c(CCCC(C(=O)C(F)(F)F)c2ccc(C(=O)N[C@@H](CCc3nnn[nH]3)C(=O)O)cc2)c(=O)[nH]1` (stereo partly specified), the Ki in test [1] came to 46 µM; in test [5], 0.13 µM. Moreover, the IC50 in test [2] was 10 µM; in test [3], > 100 µM; in test [4], 0.04 µM; in test [6], 0.05 µM; in test [7], 0.09 µM.

Take `Nc1nc2c(c(=O)[nH]1)C[C@@H](CCc1ccc(C(=O)N[C@@H](CCC(=O)O)C(=O)O)cc1)CN2` [LOMETREXOL]: the Ki in test [1] was > 100 µM. Besides, the values for the IC50 in test [3], in test [4] and in test [6] were > 100 µM, 0.2 µM and 25 µM, respectively.
